Data: ChEMBL document CHEMBL3351652, “First photoswitchable neurotransmitter transporter inhibitor: light-induced control of γ-aminobutyric acid transporter 1 (GAT1) activity in mouse brain” (J Med Chem, 2014)
The source made the active and inactive calls. The rule behind the calls is not given here.

Legend:
[1] = target: T1, Sodium- and chloride-dependent GABA transporter 1 (Mus musculus, UniProt P31648); test: Inhibition of mouse GAT1 stably expressed in HEK293 assessed as inhibition of [3H]GABA uptake treated with compound irradiated at 375 nm for 30 mins measured after 25 mins by liquid scintillation counting; format: cell-based
[2] = Half life of thermal relaxation of the compound in DMSO-d6/phosphate-buffer at pH 7.4 in dark at 50 uM by UV/vis-spectroscopy; format: physicochemical; settings: pH 7.4, 50 µM
How it was run: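 Photoisomer relaxation to (E) monitored in the dark by UV/vis spectroscopy at 50 μM in DMSO-d6/phosphate buffer (pH 7.4) 1:200 (v/v), 25 °C; half-life derived from this thermal back-isomerization.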

[3] = target: T2, GABA transporter 2 (Mus musculus, UniProt P31651); test: Inhibition of mouse GAT2 stably expressed in HEK293 assessed as inhibition of [3H]GABA uptake after 25 mins by liquid scintillation counting; format: cell-based
T2 sequence (P31651 whole entry): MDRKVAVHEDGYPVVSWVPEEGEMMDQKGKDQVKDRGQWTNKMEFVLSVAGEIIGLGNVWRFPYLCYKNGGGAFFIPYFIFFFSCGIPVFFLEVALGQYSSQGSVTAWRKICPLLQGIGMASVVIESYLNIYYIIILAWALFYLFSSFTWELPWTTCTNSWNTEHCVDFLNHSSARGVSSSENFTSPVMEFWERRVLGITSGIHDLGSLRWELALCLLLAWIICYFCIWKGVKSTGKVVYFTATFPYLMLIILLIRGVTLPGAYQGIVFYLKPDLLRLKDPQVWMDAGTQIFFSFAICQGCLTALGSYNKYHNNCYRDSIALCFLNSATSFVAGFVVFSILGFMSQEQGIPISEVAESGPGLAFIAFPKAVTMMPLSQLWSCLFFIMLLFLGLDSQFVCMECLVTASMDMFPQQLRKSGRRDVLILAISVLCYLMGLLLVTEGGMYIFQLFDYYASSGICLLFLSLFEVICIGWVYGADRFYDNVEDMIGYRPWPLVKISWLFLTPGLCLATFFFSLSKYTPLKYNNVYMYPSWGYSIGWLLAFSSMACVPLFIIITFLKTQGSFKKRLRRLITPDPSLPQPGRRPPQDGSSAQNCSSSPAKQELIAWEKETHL
How it was run: (§1)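 HEK cells stably expressing the individual murine GABA transporter subtype; standardized [3H]GABA uptake assay adapted for photoswitchable ligands, run with the pure (E)-isomers; inhibition expressed as pIC50 ± SEM.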

[4] = target: T1, Sodium- and chloride-dependent GABA transporter 1; test: Inhibition of mouse GAT1 stably expressed in HEK293 assessed as inhibition of [3H]GABA uptake after 25 mins by liquid scintillation counting; format: cell-based; how it was run: as §1
[5] = target: T3, GABA transporter 3 (Mus musculus, UniProt P31649); test: Inhibition of mouse GAT3 stably expressed in HEK293 assessed as inhibition of [3H]GABA uptake after 25 mins by liquid scintillation counting; format: cell-based; how it was run: as §1
T3 sequence (P31649 whole entry): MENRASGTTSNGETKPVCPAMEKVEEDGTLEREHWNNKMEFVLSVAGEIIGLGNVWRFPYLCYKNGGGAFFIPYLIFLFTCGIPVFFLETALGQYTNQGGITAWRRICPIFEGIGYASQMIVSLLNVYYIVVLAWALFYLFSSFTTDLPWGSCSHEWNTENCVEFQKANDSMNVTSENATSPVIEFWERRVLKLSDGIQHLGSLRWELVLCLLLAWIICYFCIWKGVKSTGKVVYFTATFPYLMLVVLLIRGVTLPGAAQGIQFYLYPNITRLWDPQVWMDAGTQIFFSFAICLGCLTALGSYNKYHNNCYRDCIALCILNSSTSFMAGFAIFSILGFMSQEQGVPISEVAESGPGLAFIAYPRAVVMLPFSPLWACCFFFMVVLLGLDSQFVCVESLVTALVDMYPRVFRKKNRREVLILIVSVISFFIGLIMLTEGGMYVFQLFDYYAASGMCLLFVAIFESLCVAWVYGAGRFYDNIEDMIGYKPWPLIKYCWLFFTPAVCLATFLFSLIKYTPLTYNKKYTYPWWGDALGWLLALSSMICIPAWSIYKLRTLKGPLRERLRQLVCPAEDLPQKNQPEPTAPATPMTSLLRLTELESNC

[6] = target: T4, GABA transporter 4 (Mus musculus, UniProt P31650); test: Inhibition of mouse GAT4 stably expressed in HEK293 assessed as inhibition of [3H]GABA uptake after 25 mins by liquid scintillation counting; format: cell-based; how it was run: as §1
T4 sequence (P31650 whole entry): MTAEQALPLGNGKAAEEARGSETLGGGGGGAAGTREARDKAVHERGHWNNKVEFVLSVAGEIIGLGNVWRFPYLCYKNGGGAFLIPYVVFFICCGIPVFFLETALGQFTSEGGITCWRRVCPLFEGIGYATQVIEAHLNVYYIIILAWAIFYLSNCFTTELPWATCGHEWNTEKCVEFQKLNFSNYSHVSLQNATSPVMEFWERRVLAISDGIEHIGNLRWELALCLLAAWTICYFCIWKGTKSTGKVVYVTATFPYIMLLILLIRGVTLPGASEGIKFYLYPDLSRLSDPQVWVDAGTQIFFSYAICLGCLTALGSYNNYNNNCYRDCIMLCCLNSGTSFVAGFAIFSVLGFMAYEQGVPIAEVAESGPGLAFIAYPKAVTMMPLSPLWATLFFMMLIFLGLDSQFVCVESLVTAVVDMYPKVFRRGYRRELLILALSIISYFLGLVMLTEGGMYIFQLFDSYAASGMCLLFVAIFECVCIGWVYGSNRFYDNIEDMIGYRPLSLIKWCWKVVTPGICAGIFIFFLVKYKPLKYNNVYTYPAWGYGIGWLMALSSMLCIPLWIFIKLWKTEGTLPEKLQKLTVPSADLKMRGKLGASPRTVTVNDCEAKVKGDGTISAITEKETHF

[7] = target: T1, Sodium- and chloride-dependent GABA transporter 1; test: Inhibition of mouse GAT1 stably expressed in HEK293 assessed as inhibition of [3H]GABA uptake treated with compound irradiated at 350 nm for 30 mins measured after 25 mins by liquid scintillation counting; format: cell-based
[8] = target: Sodium- and chloride-dependent GABA transporter 1 (Mus musculus) (UniProt P31648); test: Selectivity ratio of IC50 for mouse GAT1 stably expressed in HEK293 assessed as inhibition of [3H]GABA uptake after 25 mins to IC50 for mouse GAT1 stably expressed in HEK293 assessed as inhibition of [3H]GABA uptake treated with compound irradiated at 375 nm for 30 mins measured after 25 mins
[9] = Half life of thermal relaxation of the compound in D2O in dark at 10 mM by 1H NMR analysis; format: physicochemical; settings: 10000 µM
How it was run: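 Thermal relaxation of the photoisomer back to the (E)-form followed in the dark by 1H NMR in D2O, 10 mM, at 37 °C.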

[10] = target: Sodium- and chloride-dependent GABA transporter 1 (Mus musculus) (UniProt P31648); test: Inhibition of GAT1 in C57BL/6N mouse dentate gyrus granule cells assessed as induction of tonic GABAA receptor-mediated current at -70 mV holding potential non-UV irradiated compound treated at 20 uM by patch-clamp analysis
[11] = target: Sodium- and chloride-dependent GABA transporter 1 (Mus musculus) (UniProt P31648); test: Inhibition of GAT1 in C57BL/6N mouse dentate gyrus granule cells assessed as induction of tonic GABAA receptor-mediated current at -70 mV holding potential compound treated at 20 uM followed by neuronal tissue UV-irradiation by patch-clamp analysis
[12] = target: Sodium- and chloride-dependent GABA transporter 1 (Mus musculus) (UniProt P31648); test: Inhibition of GAT1 in C57BL/6N mouse dentate gyrus granule cells assessed as induction of tonic GABAA receptor-mediated current at -70 mV holding potential UV irradiated compound treated at 20 uM by patch-clamp analysis

Structure (SMILES)	IC50 [1] [µM]	IC50 [3] [µM]	IC50 [4] [µM]	IC50 [5] [µM]	IC50 [6] [µM]	IC50 [7] [µM]	t1/2 [9] [h]	also measured
O=C(O)[C@@H]1CCCN(CCOCCc2ccc(/N=N\c3cccc4ccccc34)cc2)C1	0.794	–	–	–	–	–	–	t1/2 [2]: 13.6 h
O=C(O)C1CCCN(CCOCCc2ccccc2/N=N/c2ccccc2)C1 (stereo not given)	–	234	10.7	145	562	5.5	–	–
O=C(O)[C@@H]1CCCN(CCOCCc2ccc(/N=N/c3cccc4ccccc34)cc2)C1	0.794	20.4	0.269	19.5	22.9	–	–	Ratio IC50 [8]: 3
O=C(O)C1CCCN(CCOCCc2ccccc2/N=N\c2ccccc2)C1 (stereo not given)	–	–	–	–	–	5.5	115	–
O=C(O)[C@@H]1CCCN(CCOCCc2cccc(/N=N/c3cccc4ccccc34)c2)C1	1.66	64.6	0.407	25.1	30.9	–	–	inhibition [10]: Active; Ratio IC50 [8]: 4; inhibition [11]: inactive; inhibition [12]: inactive
O=C(O)C1CCCN(CCOCCc2cccc(/N=N/c3ccccc3)c2)C1 (stereo not given)	–	339	3.16	148	209	4.17	–	–
O=C(O)[C@@H]1CCCN(CCOCCc2cccc(/N=N\c3cccc4ccccc34)c2)C1	1.66	–	–	–	–	–	–	t1/2 [2]: 19.3 h
O=C(O)C1CCCN(CCOCCc2ccc(/N=N\c3ccccc3)cc2)C1 (stereo not given)	–	–	–	–	–	4.57	57.6	–
O=C(O)C1CCCN(CCOCCc2cccc(/N=N\c3ccccc3)c2)C1 (stereo not given)	–	–	–	–	–	4.17	140	–
O=C(O)C1CCCN(CCOCCc2ccc(/N=N/c3ccccc3)cc2)C1 (stereo not given)	–	> 1000	1.91	> 1000	> 1000	4.57	–	–
